From ChEMBL document CHEMBL2311458, “A facile synthesis, antibacterial activity of pulvinone and its derivatives” (2013)
Values after ≈ are worked out from the molar mass of the structure shown. Active and inactive are the calls of the source. No cut-off for these calls is given here.

Assays:
Format in all cases: functional
Staphylococcus aureus [1] = assay: Antibacterial activity against Staphylococcus aureus assessed as growth inhibition measured at 50 ug/ml after 24 hrs by broth microdilution method
Acinetobacter baumannii [2] = assay: Antibacterial activity against Acinetobacter baumannii assessed as growth inhibition measured after 24 hrs by broth microdilution method
How it was run: (§1)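 Broth microdilution per NCCLS. Bacteria were grown in Luria broth to exponential phase. Compounds were dissolved in DMSO (stock 5120 μg/ml), diluted in test medium and tested at two-fold dilutions from 1 to 128 μg/ml. MIC50 is the lowest concentration reducing OD to half that of the untreated control.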

[3] = tested on: Stenotrophomonas maltophilia; assay: Antibacterial activity against Stenotrophomonas maltophilia assessed as growth inhibition measured after 24 hrs by broth microdilution method; how it was run: as §1
Pseudomonas aeruginosa [4] = assay: Antibacterial activity against Pseudomonas aeruginosa assessed as growth inhibition measured after 24 hrs by broth microdilution method; how it was run: as §1
Escherichia coli [5] = assay: Antibacterial activity against Escherichia coli assessed as growth inhibition measured after 24 hrs by broth microdilution method; how it was run: as §1
Acinetobacter baumannii [6] = assay: Antibacterial activity against Acinetobacter baumannii assessed as growth inhibition measured at 50 ug/ml after 24 hrs by broth microdilution method
[7] = tested on: Stenotrophomonas maltophilia; assay: Antibacterial activity against Stenotrophomonas maltophilia assessed as growth inhibition measured at 50 ug/ml after 24 hrs by broth microdilution method
Pseudomonas aeruginosa [8] = assay: Antibacterial activity against Pseudomonas aeruginosa assessed as growth inhibition measured at 50 ug/ml after 24 hrs by broth microdilution method
Escherichia coli [9] = assay: Antibacterial activity against Escherichia coli assessed as growth inhibition measured at 50 ug/ml after 24 hrs by broth microdilution method
Staphylococcus aureus [10] = assay: Antibacterial activity against Staphylococcus aureus assessed as growth inhibition measured after 24 hrs by broth microdilution method; how it was run: as §1

O=C1O/C(=C\c2ccccc2)C(O)=C1c1ccccc1 [PULVINONE]
inhibition at 50 µg/mL (Staphylococcus aureus [1]): 59.2%
MIC50 (Acinetobacter baumannii [2]): > 50 µg/mL
MIC50 [3]: 12.8 µg/mL (≈ 48.4 µM)
MIC50 (Pseudomonas aeruginosa [4]): > 50 µg/mL
MIC50 (Escherichia coli [5]): 1.38 µg/mL (≈ 5.22 µM)

COC1=C(c2ccc(F)cc2)C(=O)OC1C(O)c1ccc(N2CCOCC2)c(F)c1 (centres undefined)
inhibition (Staphylococcus aureus [1]): inactive
inhibition at 50 µg/mL (Acinetobacter baumannii [6]): 22.8%
inhibition at 50 µg/mL [7]: 31.9%
inhibition at 50 µg/mL (Pseudomonas aeruginosa [8]): 35.2%
inhibition at 50 µg/mL (Escherichia coli [9]): 42%
MIC50 (Escherichia coli [5]): > 50 µg/mL

O=C1O/C(=C\c2ccc(N3CCOCC3)c(F)c2)C(O)=C1c1ccc(F)cc1
inhibition (Staphylococcus aureus [1]): inactive
inhibition at 50 µg/mL (Acinetobacter baumannii [6]): 15.6%
inhibition at 50 µg/mL [7]: 27.8%
inhibition at 50 µg/mL (Pseudomonas aeruginosa [8]): 23.2%
inhibition at 50 µg/mL (Escherichia coli [9]): 56.8%
MIC50 (Escherichia coli [5]): 15.6 µg/mL (≈ 40.5 µM)

COC1=C(c2ccc(C)cc2)C(=O)OC1C(O)c1ccc(N2CCOCC2)c(F)c1 (centres undefined)
inhibition (Staphylococcus aureus [1]): inactive
inhibition at 50 µg/mL (Acinetobacter baumannii [6]): 4.9%
inhibition at 50 µg/mL [7]: 1.1%
inhibition at 50 µg/mL (Pseudomonas aeruginosa [8]): 31.8%
inhibition at 50 µg/mL (Escherichia coli [9]): 58.3%
MIC50 (Escherichia coli [5]): 3.67 µg/mL (≈ 8.88 µM)

COC1=C(c2ccc(Cl)cc2)C(=O)OC1C(O)c1ccc(N2CCOCC2)c(F)c1 (centres undefined)
inhibition (Staphylococcus aureus [1]): inactive
inhibition at 50 µg/mL (Acinetobacter baumannii [6]): 22.1%
inhibition at 50 µg/mL (Pseudomonas aeruginosa [8]): 31.7%
inhibition at 50 µg/mL (Escherichia coli [9]): 61.8%
MIC50 (Escherichia coli [5]): 30.3 µg/mL (≈ 69.7 µM)

COC1=C(c2ccccc2)C(=O)OC1C(O)c1ccc(N2CCOCC2)c(F)c1 (centres undefined)
inhibition (Staphylococcus aureus [1]): inactive
inhibition at 50 µg/mL (Acinetobacter baumannii [6]): 29.2%
inhibition at 50 µg/mL [7]: 17.1%
inhibition at 50 µg/mL (Pseudomonas aeruginosa [8]): 34.8%
inhibition at 50 µg/mL (Escherichia coli [9]): 52.4%
MIC50 (Escherichia coli [5]): 36.5 µg/mL (≈ 91.3 µM)

COC1=C(c2ccc(Cl)cc2)C(=O)O/C1=C\c1ccc(N2CCOCC2)c(F)c1
inhibition (Staphylococcus aureus [1]): inactive
inhibition at 50 µg/mL (Pseudomonas aeruginosa [8]): 45.3%
inhibition at 50 µg/mL (Escherichia coli [9]): 70.7%
MIC50 (Escherichia coli [5]): 7.4 µg/mL (≈ 17.8 µM)

COC1=C(c2ccccc2)C(=O)OC1C(O)c1ccccc1 (centres undefined)
inhibition (Staphylococcus aureus [1]): inactive
inhibition at 50 µg/mL (Acinetobacter baumannii [6]): 25.9%
inhibition at 50 µg/mL [7]: 18%
inhibition at 50 µg/mL (Pseudomonas aeruginosa [8]): 53.2%
inhibition at 50 µg/mL (Escherichia coli [9]): 61.7%
MIC50 (Escherichia coli [5]): 5.86 µg/mL (≈ 19.8 µM)

COC1=C(c2cccc(F)c2)C(=O)OC1C(O)c1ccc(N2CCOCC2)c(F)c1 (centres undefined)
inhibition (Staphylococcus aureus [1]): inactive
inhibition at 50 µg/mL (Acinetobacter baumannii [6]): 30.9%
inhibition at 50 µg/mL [7]: 41.5%
inhibition at 50 µg/mL (Pseudomonas aeruginosa [8]): 38.2%
inhibition at 50 µg/mL (Escherichia coli [9]): 72%
MIC50 (Escherichia coli [5]): 4.09 µg/mL (≈ 9.8 µM)

C[C@H]1COc2c(N3CCN(C)CC3)c(F)cc3c(=O)c(C(=O)O)cn1c23.C[C@H]1COc2c(N3CCN(C)CC3)c(F)cc3c(=O)c(C(=O)O)cn1c23.O [LEVOFLOXACIN]
MIC50 (Staphylococcus aureus [10]): < 0.25 µg/mL
MIC50 (Acinetobacter baumannii [2]): < 0.25 µg/mL
MIC50 [3]: < 0.25 µg/mL
MIC50 (Pseudomonas aeruginosa [4]): < 0.25 µg/mL
MIC50 (Escherichia coli [5]): < 0.25 µg/mL

COC1=C(c2ccccc2)C(=O)O/C1=C\c1ccc(N2CCOCC2)c(F)c1
inhibition (Staphylococcus aureus [1]): inactive
inhibition at 50 µg/mL (Acinetobacter baumannii [6]): 10%
inhibition at 50 µg/mL (Pseudomonas aeruginosa [8]): 17.6%
inhibition at 50 µg/mL (Escherichia coli [9]): 45.4%
MIC50 (Escherichia coli [5]): > 50 µg/mL

COC1=C(c2ccccc2)C(=O)O/C1=C\c1ccccc1
inhibition (Staphylococcus aureus [1]): inactive
inhibition at 50 µg/mL (Acinetobacter baumannii [6]): 18.2%
inhibition at 50 µg/mL [7]: 19.7%
inhibition at 50 µg/mL (Pseudomonas aeruginosa [8]): 45.4%
inhibition at 50 µg/mL (Escherichia coli [9]): 60.2%
MIC50 (Escherichia coli [5]): 3.91 µg/mL (≈ 14 µM)

COC1=C(c2ccc(Br)cc2)C(=O)OC1C(O)c1ccc(N2CCOCC2)c(F)c1 (centres undefined)
inhibition (Staphylococcus aureus [1]): inactive
inhibition at 50 µg/mL (Acinetobacter baumannii [6]): 32.9%
MIC50 [3]: 11.8 µg/mL (≈ 24.8 µM)
inhibition at 50 µg/mL (Pseudomonas aeruginosa [8]): 35.6%
inhibition at 50 µg/mL (Escherichia coli [9]): 45.5%
MIC50 (Escherichia coli [5]): 1.01 µg/mL (≈ 2.11 µM)

COC1=C(c2ccc(F)cc2)C(=O)O/C1=C\c1ccc(N2CCOCC2)c(F)c1
inhibition (Staphylococcus aureus [1]): inactive
inhibition at 50 µg/mL (Acinetobacter baumannii [6]): 20.1%
inhibition at 50 µg/mL [7]: 59.4%
MIC50 [3]: 20.6 µg/mL (≈ 51.7 µM)
inhibition at 50 µg/mL (Pseudomonas aeruginosa [8]): 23.4%
inhibition at 50 µg/mL (Escherichia coli [9]): 37.6%
MIC50 (Escherichia coli [5]): > 50 µg/mL
